pEC50: −log10 of the molar value. The source made the active and inactive calls. No cut-off for these calls is given here.
Experiments:
Hepatitis C virus [1] = test: Antiviral activity against VX 950-resistant HCV genotype 1b infected in human Huh-9-13 cells assessed as reduction in viral replication after 3 days by quantitative RT-PCR; format: functional, organism-based, Hepacivirus hominis; settings: 72 h
Method in brief: (§1)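 Huh 9-13 cells carrying a subgenomic HCV replicon were seeded at 5 x 10^3 cells/well in medium with G418 and incubated 24 h at 37°C. Serial dilutions were then added in G418-free medium for 3 days. Cells were lysed, heated 15 min at 75°C, and replicon RNA was quantified by RT-qPCR against a neomycin plasmid standard. EC50 is the 50% RNA reduction versus untreated cells.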

Hepatitis C virus [2] = test: Antiviral activity against BILN 2061-resistant HCV genotype 1b infected in human Huh-9-13 cells assessed as reduction in viral replication after 3 days by quantitative RT-PCR; format: functional, organism-based, Hepacivirus hominis; settings: 72 h; method in brief: as §1
Hepatitis C virus [3] = test: Antiviral activity against 2'-C-methyl-2'-fluoro-cytidine-resistant HCV genotype 1b infected in human Huh-9-13 cells assessed as reduction in viral replication after 3 days by quantitative RT-PCR; format: functional, organism-based, Hepacivirus hominis; settings: 72 h; method in brief: as §1
Hepatitis C virus [4] = test: Antiviral activity against cyclosporine-resistant HCV genotype 1b infected in human Huh-9-13 cells assessed as reduction in viral replication after 3 days by quantitative RT-PCR; format: functional, organism-based, Hepacivirus hominis; settings: 72 h; method in brief: as §1
Hepatitis C virus [5] = test: Antiviral activity against compound-resistant HCV genotype 1b infected in human Huh-9-13 cells assessed as reduction in viral replication after 3 days by quantitative RT-PCR; format: functional, organism-based, Hepacivirus hominis; settings: 72 h; method in brief: as §1
Hepatitis C virus [6] = test: Antiviral activity against HCV genotype 1b infected in human Huh-9-13 cells assessed as reduction in viral replication after 3 days by quantitative RT-PCR; format: functional, organism-based, Hepacivirus hominis; settings: 72 h; method in brief: as §1
Hepatitis C virus [7] = test: Antiviral activity against R479-resistant HCV genotype 1b infected in human Huh-9-13 cells assessed as reduction in viral replication after 3 days by quantitative RT-PCR; format: functional, organism-based, Hepacivirus hominis; settings: 72 h; method in brief: as §1
Hepatitis C virus [8] = test: Antiviral activity against HCV genotype 1b infected in human Huh-9-13 cells assessed as reduction in viral replication selected after 3 passages at 30 ug/ml by quantitative RT-PCR; format: functional, organism-based; settings: Hepacivirus hominis
Method in brief: (§2)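 Huh 9-13 replicon cells were seeded at 3 x 10^5 per 25-cm2 flask without G418, with compound. They were passaged at about 90% confluence and reseeded at 3 x 10^5 with the same concentration. HCV RNA was measured by RT-qPCR at each passage as % of the untreated control at the same passage. In rebound, compound was removed and G418 (1,000 µg/ml) restored.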

Hepatitis C virus [9] = test: Antiviral activity against HCV genotype 1b infected in human Huh-9-13 cells assessed as reduction in viral replication selected after 2 passages at 30 ug/ml by quantitative RT-PCR; format: functional, organism-based; settings: Hepacivirus hominis; method in brief: as §2
Hepatitis C virus [10] = test: Antiviral activity against HCV genotype 1b infected in human Huh-9-13 cells assessed as reduction in viral replication selected after 5 passages at 4 uM by quantitative RT-PCR; format: functional, organism-based; settings: Hepacivirus hominis
Method in brief: (§3)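 Resistant replicons were selected by passaging Huh 9-13 cells under 1 mg/ml G418 with gradually increasing inhibitor concentrations.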

Hepatitis C virus [11] = test: Antiviral activity against HCV genotype 1b infected in human Huh-9-13 cells assessed as reduction in viral replication selected after 7 passages at 15 uM by quantitative RT-PCR relative to wild type virus; format: functional, Hepacivirus hominis; method in brief: as §3
Hepatitis C virus [12] = test: Antiviral activity against HCV genotype 1b infected in human Huh-9-13 cells assessed as reduction in viral replication selected at 0.1 uM by quantitative RT-PCR; format: functional, organism-based; settings: Hepacivirus hominis
Hepatitis C virus [13] = test: Antiviral activity against HCV genotype 1b infected in human Huh-9-13 cells assessed as reduction in viral replication selected at 0.5 uM by quantitative RT-PCR; format: functional, organism-based; settings: Hepacivirus hominis
Hepatitis C virus [14] = test: Antiviral activity against HCV genotype 1b infected in human Huh-9-13 cells assessed as reduction in viral replication selected after 5 passages at 4 uM by quantitative RT-PCR relative to wild type virus; format: functional, Hepacivirus hominis; method in brief: as §3
Hepatitis C virus [15] = test: Antiviral activity against HCV genotype 1b infected in human Huh-9-13 cells assessed as reduction in viral replication selected after 7 passages at 5 ug/ml by quantitative RT-PCR […]; format: functional, organism-based; settings: Hepacivirus hominis
Hepatitis C virus [16] = test: Antiviral activity against HCV genotype 1b infected in human Huh-9-13 cells assessed as reduction in viral replication selected after 7 passages at 0.25 ug/ml by quantitative RT-PCR; format: functional, organism-based; settings: Hepacivirus hominis
Method in brief: (§4)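 Clearance-rebound in Huh 9-13 replicon cells over seven consecutive passages without G418, using twofold dilutions from 0.50 to 0.016 µg/ml. Rebound passages omitted compound under 1,000 µg/ml G418. Remaining HCV RNA was measured by RT-qPCR each passage as % of the untreated control at the same passage number.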

[17] = Cytotoxicity against human Huh-9-13 cells at 30 ug/ml after 3 days by MTT assay; format: cell-based; settings: 72 h
Hepatitis C virus [18] = test: Antiviral activity against HCV genotype 1b infected in human Huh-9-13 cells assessed as reduction in viral replication selected after 7 passages at 30 ug/ml by quantitative RT-PCR […]; format: functional, organism-based; settings: Hepacivirus hominis
[19] = Cytotoxicity against human Huh-9-13 cells at 1 ug/ml after 3 days by MTT assay; format: cell-based; settings: 72 h
Hepatitis C virus [20] = test: Antiviral activity against HCV genotype 1b infected in human Huh-9-13 cells assessed as reduction in viral replication selected after 8 passages at 0.25 ug/ml by quantitative RT-PCR; format: functional, organism-based; settings: Hepacivirus hominis; method in brief: as §4
Hepatitis C virus [21] = test: Antiviral activity against HCV genotype 1b infected in human Huh-9-13 cells assessed as reduction in viral replication selected after 1 passages at 5 ug/ml by quantitative RT-PCR; format: functional, Hepacivirus hominis; method in brief: as §2
Hepatitis C virus [22] = test: Antiviral activity against HCV genotype 1b infected in human Huh-9-13 cells assessed as reduction in viral replication selected after 2 passages at 1 ug/ml by quantitative RT-PCR; format: functional, organism-based; settings: Hepacivirus hominis; method in brief: as §2
Hepatitis C virus [23] = test: Antiviral activity against HCV genotype 1b infected in human Huh-9-13 cells assessed as reduction in viral replication selected after 1 passages at 0.82 uM by quantitative RT-PCR; format: functional, Hepacivirus hominis; method in brief: as §2
[24] = Cytotoxicity against human Huh-9-13 cells at 5 ug/ml after 3 days by MTT assay; format: cell-based; settings: 72 h
Hepatitis C virus [25] = test: Antiviral activity against HCV genotype 1b infected in human Huh-9-13 cells assessed as reduction in viral replication selected after 3 passages at 1 ug/ml by quantitative RT-PCR […]; format: functional, organism-based; settings: Hepacivirus hominis
Hepatitis C virus [26] = test: Antiviral activity against HCV genotype 1b infected in human Huh-9-13 cells assessed as reduction in viral replication selected after 2 passages at 5 ug/ml by quantitative RT-PCR; format: functional, organism-based; settings: Hepacivirus hominis; method in brief: as §2
Hepatitis C virus [27] = test: Antiviral activity against HCV genotype 1b infected in human Huh-9-13 cells assessed as reduction in viral replication selected after 5 passages at 1 uM by quantitative RT-PCR; format: functional, organism-based; settings: Hepacivirus hominis; method in brief: as §3
Hepatitis C virus [28] = test: Antiviral activity against HCV genotype 1b infected in human Huh-9-13 cells assessed as reduction in viral replication selected after 5 passages at 1 uM by quantitative RT-PCR relative to wild type virus; format: functional, Hepacivirus hominis
Hepatitis C virus [29] = test: Antiviral activity against HCV genotype 1b infected in human Huh-9-13 cells assessed as reduction in viral replication selected after 6 passages at 2 uM by quantitative RT-PCR; format: functional, organism-based; settings: Hepacivirus hominis; method in brief: as §3
Hepatitis C virus [30] = test: Antiviral activity against HCV genotype 1b infected in human Huh-9-13 cells assessed as reduction in viral replication selected after 6 passages at 2 uM by quantitative RT-PCR relative to wild type virus; format: functional, Hepacivirus hominis; method in brief: as §3

C[C@@]1(O)[C@H](O)[C@@H](CO)O[C@H]1n1ccc(N)nc1=O
pEC50 (Hepatitis C virus [1]): 6.00
pEC50 (Hepatitis C virus [2]): 7.40
pEC50 (Hepatitis C virus [3]): 4.52
pEC50 (Hepatitis C virus [4]): 6.68
pEC50 (Hepatitis C virus [5]): 6.96
pEC50 (Hepatitis C virus [6]): 6.39
pEC50 (Hepatitis C virus [7]): 5.94

NC(=O)c1ncn([C@@H]2O[C@H](CO)[C@@H](O)[C@H]2O)n1
inhibition (Hepatitis C virus [8]): inactive
inhibition (Hepatitis C virus [9]): inactive

[N-]=[N+]=N[C@]1(CO)O[C@@H](n2ccc(N)nc2=O)[C@H](O)[C@@H]1O [4'-AZIDOCYTIDINE]
pEC50 (Hepatitis C virus [1]): 6.16
Activity (Hepatitis C virus [10]): inactive
fold change (FC) (Hepatitis C virus [11]): 8
inhibition (Hepatitis C virus [12]): inactive
pEC50 (Hepatitis C virus [2]): 7.70
pEC50 (Hepatitis C virus [3]): 5.47
pEC50 (Hepatitis C virus [4]): 6.59
inhibition (Hepatitis C virus [13]): Active
pEC50 (Hepatitis C virus [5]): 6.92
pEC50 (Hepatitis C virus [7]): 4.81
fold change (FC) (Hepatitis C virus [14]): 3

C/C=C/C[C@@H](C)[C@@H](O)[C@H]1C(=O)N[C@@H](CC)C(=O)N(C)[C@H](C)C(=O)N(CC)[C@@H](C(C)C)C(=O)N[C@@H](C(C)C)C(=O)N(C)[C@@H](CC(C)C)C(=O)N[C@@H](C)C(=O)N[C@H](C)C(=O)N(C)[C@@H](CC(C)C)C(=O)N(C)[C@@H](CC(C)C)C(=O)N(C)[C@@H](C(C)C)C(=O)N1C [ALISPORIVIR]
pEC50 (Hepatitis C virus [1]): 6.44
inhibition (Hepatitis C virus [15]): inactive
inhibition (Hepatitis C virus [16]): Active
Activity [17]: Non-toxic
pEC50 (Hepatitis C virus [2]): 8.40
inhibition (Hepatitis C virus [18]): inactive
pEC50 (Hepatitis C virus [3]): 6.39
pEC50 (Hepatitis C virus [4]): 5.52
Activity [19]: Non-toxic
Activity (Hepatitis C virus [20]): Active
inhibition at 5 µg/mL (Hepatitis C virus [21]): 96.5%
pEC50 (Hepatitis C virus [5]): 5.57
inhibition (Hepatitis C virus [22]): inactive
inhibition at 0.82 µM (Hepatitis C virus [23]): 96.5%
pEC50 (Hepatitis C virus [6]): 7.40
pEC50 (Hepatitis C virus [7]): 5.56
Activity [24]: Non-toxic
Activity (Hepatitis C virus [25]): Active
inhibition (Hepatitis C virus [26]): inactive

COc1ccc2c(O[C@@H]3C[C@H]4C(=O)N[C@]5(C(=O)O)C[C@H]5/C=C\CCCCC[C@H](NC(=O)OC5CCCC5)C(=O)N4C3)cc(-c3csc(NC(C)C)n3)nc2c1 [CILUPREVIR]
pEC50 (Hepatitis C virus [1]): 6.51
pEC50 (Hepatitis C virus [2]): 5.90
pEC50 (Hepatitis C virus [3]): 6.54
pEC50 (Hepatitis C virus [4]): 6.77
inhibition (Hepatitis C virus [27]): inactive
pEC50 (Hepatitis C virus [5]): 7.00
fold change (FC) (Hepatitis C virus [28]): 50
pEC50 (Hepatitis C virus [7]): 5.67

C/C=C/C[C@@H](C)[C@@H](O)[C@H]1C(=O)N[C@@H](CC)C(=O)N(C)CC(=O)N(C)[C@@H](CC(C)C)C(=O)N[C@@H](C(C)C)C(=O)N(C)[C@@H](CC(C)C)C(=O)N[C@@H](C)C(=O)N[C@H](C)C(=O)N(C)[C@@H](CC(C)C)C(=O)N(C)[C@@H](CC(C)C)C(=O)N(C)[C@@H](C(C)C)C(=O)N1C [CYCLOSPORINE]
pEC50 (Hepatitis C virus [1]): 6.31
pEC50 (Hepatitis C virus [2]): 8.40
pEC50 (Hepatitis C virus [3]): 6.40
pEC50 (Hepatitis C virus [4]): 5.41
pEC50 (Hepatitis C virus [5]): 6.46
pEC50 (Hepatitis C virus [7]): 5.70

CCC[C@H](NC(=O)[C@@H]1[C@H]2CCC[C@H]2CN1C(=O)[C@@H](NC(=O)[C@@H](NC(=O)c1cnccn1)C1CCCCC1)C(C)(C)C)C(=O)C(=O)NC1CC1 [TELAPREVIR]
pEC50 (Hepatitis C virus [1]): 4.85
inhibition (Hepatitis C virus [29]): inactive
pEC50 (Hepatitis C virus [2]): 6.10
pEC50 (Hepatitis C virus [3]): 5.99
inhibition at 5 µg/mL (Hepatitis C virus [21]): 96.5%
pEC50 (Hepatitis C virus [5]): 7.05
inhibition (Hepatitis C virus [22]): inactive
fold change (FC) (Hepatitis C virus [30]): 4
inhibition at 0.82 µM (Hepatitis C virus [23]): 96.5%
pEC50 (Hepatitis C virus [6]): 6.24
inhibition (Hepatitis C virus [26]): inactive

Source: ChEMBL document CHEMBL1649126, “Debio 025, a cyclophilin binding molecule, is highly efficient in clearing hepatitis C virus (HCV) replicon-containing cells when used alone or in combination with specifically targeted antiviral therapy for HCV (STAT-C) inhibitors” (Antimicrob Agents Chemother, 2009)
